In ChEMBL document CHEMBL4665728, “Synthesis and evaluation of 1,2,4-oxadiazole derivatives as potential anti-inflammatory agents by inhibiting NF-κB signaling pathway in LPS-stimulated RAW 264.7 cells” (Bioorg Med Chem Lett, 2020):
pIC50: −log10 of the molar value. Active and inactive are the calls of the source. The rule behind the calls is not given here.

Legend:
[1] = Cytotoxicity against mouse RAW 264.7 assessed as cell viability at 20 uM incubated for 24 hrs by MTT assay (reference value: 100%); type: cell-based, RAW264.7; conditions: RAW 264.7 cells, read-out: Activity
Outline: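 MTT viability of RAW264.7 cells at 20 µM, expressed as percent of DMSO vehicle control (100%); above 75% viability counted as non-toxic; doxorubicin used as control drug.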

RAW264.7 [2] = experiment: Antiinflammatory activity against mouse RAW264.7 cells assessed as reduction in LPS-induced IL1beta mRNA expression at 3 to 6 uM incubated for 24 hrs by qRT-PCR analysis; type: functional, cell-based; conditions: dose microM 3-6, time 24.0 hrs
Outline: (§1)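 Cells co-treated with compound at several concentrations plus LPS (1 µg/mL) for 24 h; IL-6, IL-1β and TNFα mRNA by qRT-PCR, expressed as ratio to reference gene; mean ± SD, n = 3.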

RAW264.7 [3] = experiment: Antiinflammatory activity against mouse RAW264.7 cells assessed as reduction in LPS-induced p65 phosphorylation at 3 to 6 uM incubated for 45 mins by Western blot analysis; type: functional, cell-based; conditions: dose microM 3-6, time 45.0 min
Outline: (§2)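 RAW264.7 cells treated with a range of concentrations for 45 min; phospho-p65, p65, IκBα and β-actin detected by Western blot; three independent experiments.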

RAW264.7 [4] = experiment: Antiinflammatory activity against mouse RAW264.7 cells assessed as inhibition of TNFalpha-stimulated NF-kappaB activation by luciferase assay; type: functional, cell-based
RAW264.7 [5] = experiment: Antiinflammatory activity against mouse RAW264.7 cells assessed as reduction in LPS-induced TNFalpha mRNA expression at 3 to 6 uM incubated for 24 hrs by qRT-PCR analysis; type: functional, cell-based; conditions: dose microM 3-6, time 24.0 hrs; outline: as §1
RAW264.7 [6] = experiment: Antiinflammatory activity against mouse RAW264.7 cells assessed as degradation in LPS-induced IkappaBalpha phosphorylation at 3 to 6 uM incubated for 45 mins by Western blot analysis; type: functional, cell-based; conditions: dose microM 3-6, time 45.0 min; outline: as §2
RAW264.7 [7] = experiment: Antiinflammatory activity against mouse RAW264.7 cells assessed as inhibition of LPS-stimulated NO production; type: functional, cell-based
Outline: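 IC50 for inhibition of NO release by LPS-stimulated RAW264.7 macrophages; IC50 taken as the mean of three independent experiments.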

RAW264.7 [8] = experiment: Cytotoxicity against mouse RAW 264.7 assessed as reduction in cell viability up to 100 uM incubated for 24 hrs by MTT assay; type: cell-based; conditions: raw264.7, 24 h
Outline: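 MTT viability of RAW264.7 cells across 0 to 100 µM, compared with vehicle control.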

RAW264.7 [9] = experiment: Antiinflammatory activity against mouse RAW264.7 cells assessed as reduction in LPS-induced IkappaBalpha phosphorylation at 3 to 6 uM incubated for 45 mins by Western blot analysis; type: functional, cell-based; conditions: dose microM 3-6, time 45.0 min; outline: as §2
RAW264.7 [10] = experiment: Antiinflammatory activity against mouse RAW264.7 cells assessed as inhibition of LPS-stimulated NO production at 20 uM relative to control; type: functional; parameters: scale not given: the % may be the effect or the level left
Outline: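 NO production by RAW264.7 cells stimulated with LPS; inhibitory ratio expressed relative to the LPS-treated group.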

RAW264.7 [11] = experiment: Antiinflammatory activity against mouse RAW264.7 cells assessed as inhibition of LPS-stimulated iNOS protein expression at 3 to 6 uM preincubated followed by LPS addition by Western blot analysis; type: functional, cell-based; conditions: dose microM 3-6
Outline: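 iNOS protein in LPS-stimulated RAW264.7 cells detected by Western blotting; mean ± SD, n = 3.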

RAW264.7 [12] = experiment: Antiinflammatory activity against mouse RAW264.7 cells assessed as reduction in LPS-induced IL6 mRNA expression at 3 to 6 uM incubated for 24 hrs by qRT-PCR analysis; type: functional, cell-based; conditions: dose microM 3-6, time 24.0 hrs; outline: as §1
RAW264.7 [13] = experiment: Antiinflammatory activity against mouse RAW264.7 cells assessed as inhibition of LPS-stimulated nuclear translocation of p65 at 20 uM preincubated for 1 hr followed by LPS addition and measured after 24 hrs by fluorescence microscopic method; type: functional, cell-based
Outline: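 RAW264.7 cells pretreated 1 h, then stimulated with LPS (1 µg/mL) or vehicle for 24 h; p65 immunostained and localisation viewed in overlaid fluorescence images; three individual experiments.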

SMILES	viability at 24 h, 20 µM [1]	Activity (RAW264.7 [10])	other results
c1cc2cc(-c3noc(C4CCCCC4)n3)ccc2[nH]1	68.8%	–	–
COc1ccccc1-c1nc(-c2ccc3[nH]ccc3c2)no1	45%	–	–
c1coc(-c2nc(-c3ccc4[nH]ccc4c3)no2)c1	99%	86.6%	Activity (RAW264.7 [2]): Dose-dependent effect; Activity (RAW264.7 [3]): Active; pIC50 (RAW264.7 [4]): 5.87; Activity (RAW264.7 [5]): Dose-dependent effect; Activity (RAW264.7 [6]): Dose-dependent effect; pIC50 (RAW264.7 [7]): 4.89; Activity (RAW264.7 [8]): Non-Toxic; Activity (RAW264.7 [9]): Dose-dependent effect; Activity (RAW264.7 [11]): Active; Activity (RAW264.7 [12]): Dose-dependent effect; Activity (RAW264.7 [13]): Active
CSc1ccc(-c2nc(-c3ccc4[nH]ccc4c3)no2)cc1	22.8%	–	–
c1ccc(-c2nc(-c3cccc4[nH]ccc34)no2)cc1	64.3%	45.71%	pIC50 (RAW264.7 [4]): 4.86; pIC50 (RAW264.7 [7]): 4.57
c1ccc(-c2nc(-c3ccc4ccccc4c3)no2)cc1	86.2%	63.58%	–
Oc1ccc(-c2nc(-c3ccc4[nH]ccc4c3)no2)cc1	36.5%	–	–
Fc1ccccc1-c1nc(-c2ccc3[nH]ccc3c2)no1	26.4%	–	–
c1ccc(-c2noc(-c3ccccc3)n2)cc1	42.1%	–	–
c1ccc(-c2nc(-c3cccc4ccccc34)no2)cc1	90.4%	59.89%	–
c1ccc(-c2nc(-c3ccc4[nH]ccc4c3)no2)cc1	79.4%	46.76%	–
c1ccc(-c2nc(-c3ccc4cc[nH]c4c3)no2)cc1	31%	–	–
C1=CCC(c2nc(-c3ccc4[nH]ccc4c3)no2)C1	24.3%	–	–
C(=C\c1noc(-c2ccccc2)n1)/c1ccccc1	28.2%	–	–
c1ccc(-c2nc(-c3cnccn3)no2)cc1	46.2%	–	–
Cc1ccccc1-c1nc(-c2ccc3[nH]ccc3c2)no1	85.3%	47.22%	–

SMILES	viability at 24 h, 20 µM [1]	Activity (RAW264.7 [10])	other results
CC(C)C[C@H](NC(=O)[C@H](Cc1ccccc1)NC(=O)c1cnccn1)B(O)O [BORTEZOMIB]	–	–	pIC50 (RAW264.7 [4]): 7.52
c1ccc(-c2nc(Cc3cccs3)no2)cc1	85.2%	48.24%	–
c1ccc(-c2nc(-c3ccncc3)no2)cc1	89%	43.13%	–
COc1ccc(-c2nc(-c3ccc4[nH]ccc4c3)no2)cc1	41.3%	–	–
C[C@@H]1C[C@H]2[C@@H]3CCC4=CC(=O)C=C[C@]4(C)[C@@]3(F)[C@@H](O)C[C@]2(C)[C@@]1(O)C(=O)CO [DEXAMETHASONE]	–	–	pIC50 (RAW264.7 [7]): 5.38
c1ccc(-c2nc(C3CCCC3)no2)cc1	85.4%	34.28%	–
c1cc2cc(-c3noc(C4CCOCC4)n3)ccc2[nH]1	95.7%	2.75%	–
c1ccc(-c2nc(-c3c[nH]c4ccccc34)no2)cc1	11.6%	–	–
Fc1cccc(-c2nc(-c3ccc4[nH]ccc4c3)no2)c1	17.2%	–	–
Fc1ccc(-c2nc(-c3ccc4[nH]ccc4c3)no2)cc1	16.8%	–	–
Cc1ccc(-c2nc(-c3ccc4[nH]ccc4c3)no2)cc1	51.2%	–	–
c1ccc(Cc2noc(-c3ccccc3)n2)cc1	89.6%	39.33%	–
COc1cccc(-c2nc(-c3ccc4[nH]ccc4c3)no2)c1	88.1%	53.94%	–
c1ccc(-c2nc(Cc3cccc4ccccc34)no2)cc1	92.8%	41.64%	–
c1cc2cc(-c3noc(C4CCC4)n3)ccc2[nH]1	85.4%	57.58%	–
C#Cc1ccc(-c2nc(-c3ccc4[nH]ccc4c3)no2)cc1	23.6%	–	–
